Assay results from article PMC7036014 (Molecular cell, 2019).
Substitutions are numbered along the chain they refer to. Values belong to the molecule of their own block, whether it stands above or below them.

Tests used:
SIRT1 [1] = molecular target: T1, SIRT1 (Homo sapiens, UniProt Q96EB6); experiment: HPLC-MS/MS SIRT1 deacetylation assay with acetylated peptide substrates; assay type: biochemical; settings: for activation of SIRT1 towards mutant p53 peptide (p53-W): 250 nM 18:1, 10 μM resveratrol, 1 μM SRT1720; for allosteric activation of SIRT1 towards wild-type p53 peptide: p53 peptide lacking hydrophobic residue at +1 or +6
T1 sequence (Q96EB6 1-747): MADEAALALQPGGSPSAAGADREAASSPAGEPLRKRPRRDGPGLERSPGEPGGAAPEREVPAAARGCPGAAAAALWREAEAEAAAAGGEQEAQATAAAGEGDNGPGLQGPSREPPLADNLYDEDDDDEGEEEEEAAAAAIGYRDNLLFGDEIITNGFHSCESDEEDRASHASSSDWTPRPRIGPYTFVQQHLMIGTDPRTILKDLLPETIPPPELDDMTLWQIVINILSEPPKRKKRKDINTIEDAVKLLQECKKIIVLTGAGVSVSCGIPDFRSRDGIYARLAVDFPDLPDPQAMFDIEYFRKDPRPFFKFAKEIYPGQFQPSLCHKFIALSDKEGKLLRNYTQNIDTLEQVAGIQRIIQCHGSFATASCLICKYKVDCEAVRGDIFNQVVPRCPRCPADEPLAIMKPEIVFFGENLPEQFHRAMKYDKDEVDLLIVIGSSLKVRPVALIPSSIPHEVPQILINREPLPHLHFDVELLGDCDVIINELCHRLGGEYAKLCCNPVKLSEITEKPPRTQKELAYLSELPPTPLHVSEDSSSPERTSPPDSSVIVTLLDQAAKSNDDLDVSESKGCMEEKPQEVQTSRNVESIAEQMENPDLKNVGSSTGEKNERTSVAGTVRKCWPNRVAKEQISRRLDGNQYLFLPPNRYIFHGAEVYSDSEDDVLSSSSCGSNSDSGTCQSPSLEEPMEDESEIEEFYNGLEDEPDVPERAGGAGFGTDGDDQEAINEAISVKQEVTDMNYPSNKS
Summary of the method: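 Recombinant SIRT1 (1 μM, E. coli-expressed) incubated with acetylated peptide (0–250 μM) plus fatty acid in 25 mM Tris, pH 8.0, 50 mM NaCl, 1 mM DTT, 1 mM NAD+ for 60 min at 37°C. Deacetylation quantified by HPLC-MS/MS with positive-mode electrospray. Km, Vmax and kcat obtained from Lineweaver-Burk plots.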

SIRT1 [2] = molecular target: T1, SIRT1; experiment: Intrinsic tryptophan fluorescence quenching binding assay, SIRT1; settings: for Kd, SIRT1: tryptophan quenching
SIRT1 [3] = molecular target: T1, SIRT1; experiment: 1,8-ANS displacement assay, SIRT1; assay type: binding; settings: for Ki, SIRT1: displacement of 1,8-ANS
SIRT1 [4] = molecular target: T1, SIRT1; experiment: Circular dichroic analysis of SIRT1 secondary structure with ligand; settings: for shape of the CD spectrum of SIRT1: addition of ligand; for α-helical content of SIRT1: with ligand, 23% without ligand
[5] = molecular target: T2, recombinant full-length murine PLIN5 (Mus musculus, UniProt Q8BVZ1); experiment: Intrinsic tryptophan fluorescence quenching binding assay, PLIN5; settings: for binding curve, PLIN5: tryptophan fluorescence
T2 sequence (Q8BVZ1 1-463): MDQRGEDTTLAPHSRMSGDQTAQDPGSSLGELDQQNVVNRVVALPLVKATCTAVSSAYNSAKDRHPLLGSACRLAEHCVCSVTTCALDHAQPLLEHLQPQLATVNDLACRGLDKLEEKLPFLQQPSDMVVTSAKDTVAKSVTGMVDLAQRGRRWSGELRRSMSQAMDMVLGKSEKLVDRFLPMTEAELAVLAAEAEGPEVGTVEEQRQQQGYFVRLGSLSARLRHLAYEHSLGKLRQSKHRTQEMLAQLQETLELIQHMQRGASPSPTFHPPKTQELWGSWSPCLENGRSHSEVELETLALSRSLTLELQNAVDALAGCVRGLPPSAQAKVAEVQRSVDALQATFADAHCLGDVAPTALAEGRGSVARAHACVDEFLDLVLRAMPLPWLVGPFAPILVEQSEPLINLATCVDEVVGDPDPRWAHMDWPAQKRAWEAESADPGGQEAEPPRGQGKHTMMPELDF
Summary of the method: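 Protein at 150 nM in 10 mM NaH2PO4, pH 7.5, titrated with ethanolic fatty acid. Excitation 295 nm, emission scanned 300–400 nm. Signal corrected for buffer-plus-ligand background. ΔF (F0−F) plotted against ligand to give a saturation curve. Kd taken from linear regression of the double-reciprocal transform. PLIN5: untagged full-length murine recombinant protein, n=4.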

PLIN5-pM (S155E) = molecular target: T3, PLIN5-pM (S155E) (Mus musculus, UniProt Q8BVZ1, S155E); experiment: Tryptophan fluorescence quenching binding assay, PLIN5-pM; parameters: species or system murine; settings: for increase in binding affinity of PLIN5-pM: PLIN5-pM vs comparator
T3 sequence (Q8BVZ1 1-463 S155E): T2 sequence (Q8BVZ1 1-463) with S155E

PLIN5 = molecular target: T4, PLIN5 (Mus musculus, UniProt Q8BVZ1); experiment: 1,8-ANS displacement assay, PLIN5; assay type: binding, murine
T4 sequence (Q8BVZ1 1-463): T2 sequence (Q8BVZ1 1-463)
Summary of the method: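 Untagged recombinant PLIN5 (His-MBP tag removed by TEV protease) at 1 μM with 500 nM 1,8-ANS in 50 mM sodium phosphate, pH 7.5, 25°C. Competitor lipids added in increasing amounts, each mixed 60 s before reading fluorescence. I50 taken from the normalized displacement curve. Ki = I50/(1+[L]/KD), using the ANS KD from a Scatchard analysis of a protein titration.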

PGC-1α activity, MEFs = experiment: PGC-1α luciferase reporter assay in MEFs; assay type: cell-based, mouse; settings: for PGC-1α activity with cAMP, individual fatty acid loading: vs non-loaded or 18:0/16:0 loaded cells; for activation of PGC-1α in Sirt1 knockout cells rescued with GFP tagged human Sirt1: Sirt1 knockout MEFs + human Sirt1
PLIN5-pM = molecular target: T5, PLIN5-pM (Mus musculus, UniProt Q8BVZ1, S155E); experiment: Circular dichroic analysis of PLIN5-pM with ligand; parameters: species or system murine; settings: addition of ligand
T5 sequence (Q8BVZ1 1-463 S155E): T2 sequence (Q8BVZ1 1-463) with S155E
Summary of the method: (§1)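 Far-UV CD spectra of the PLIN5 phospho-mutants in 10 mM NaH2PO4, pH 7.5, with 10 mM NaCl, with and without ligand. Run at 25°C in a 1 mm path cuvette. Ligand incubated 2–5 min before each scan. Each spectrum is the average of ten scans, repeated in triplicate.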

PLIN5-pD = molecular target: T6, PLIN5-pD (Mus musculus, UniProt Q8BVZ1, S155A); experiment: Circular dichroic analysis of PLIN5-pD with ligand; parameters: species or system murine; settings: addition of ligand
T6 sequence (Q8BVZ1 1-463 S155A): T2 sequence (Q8BVZ1 1-463) with S155A
Summary of the method: as §1

[6] = system: PGC-1α activity, primary hepatocytes; experiment: PGC-1α luciferase reporter assay in primary hepatocytes; assay type: cell-based, mouse; settings: hepatocytes preloaded with fatty acid
[7] = system: PGC-1α activity, mouse L-cells; experiment: PGC-1α luciferase reporter assay in L-cells; assay type: cell-based; settings: Plin5 knockout L-cells
[8] = system: cellular cAMP levels, MEF cells; experiment: cAMP-Glo Assay in MEF cells; assay type: cell-based, mouse; settings: 6 hrs 500 μM 18:1, no Iso/IBMX
Summary of the method: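 MEFs in DMEM/10% FBS given 2% fatty-acid-free BSA or 500 μM 18:1–BSA complex for 6 or 16 h. Then washed and switched to serum-free DMEM with DMSO or 20 μM isoproterenol/500 μM IBMX for 20 min. cAMP-Glo steps at room temperature: lysis 15 min, detection solution 20 min, Kinase-Glo 10 min. n=12–16.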

[9] = acetylated PGC-1α peptide substrate
[10] = acetylated FOXO3a peptide substrate
[11] = fixed amounts of PGC-1α, FOXO3a and H3 peptides, 150 or 600 nM 18:1

stimulation of SIRT1 deacetylase activity (SIRT1 [1]; [9]): unable to stimulate
Kd, SIRT1 (SIRT1 [2]): No fatty acid binding was observed
Ki, SIRT1 (SIRT1 [3]): not observed
shape of the CD spectrum of SIRT1 (SIRT1 [4]): did not alter
binding curve, PLIN5 [5]: Saturable binding curves
SMILES: CCCCCCCCCCCCCCCC(=O)O [16:0, palmitic acid]

Km of SIRT1 towards the PGC-1α peptide (SIRT1 [1]; [9]): lowering
SIRT1 catalytic efficiency (Kcat/Km) towards the PGC-1α peptide (SIRT1 [1]; [9]): increase
Kd (SIRT1 [2]): 100 ± 3 nM
Ki (SIRT1 [3]): 12500 ± 60 nM
α-helical content of SIRT1 (SIRT1 [4]): 25.9%
Kd [5]: 82 ± 12 nM
binding curve, PLIN5 [5]: Saturable binding curves
Kd (PLIN5-pM (S155E)): 23 ± 3 nM
increase in binding affinity of PLIN5-pM (PLIN5-pM (S155E)): 3.4 fold
Ki (PLIN5): 9900 ± 70 nM
PGC-1α activity with cAMP, individual fatty acid loading (PGC-1α activity, MEFs): synergized with cAMP
SMILES: CCCCCC/C=C\CCCCCCCC(=O)O [16:1, palmitoleic acid]

stimulation of SIRT1 deacetylase activity (SIRT1 [1]; [9]): unable to stimulate
Kd, SIRT1 (SIRT1 [2]): No fatty acid binding was observed
Ki, SIRT1 (SIRT1 [3]): not observed
shape of the CD spectrum of SIRT1 (SIRT1 [4]): did not alter
binding curve, PLIN5 [5]: Saturable binding curves
Ki (PLIN5): 17700 ± 40 nM
SMILES: CCCCCCCCCCCCCCCCCC(=O)O [18:0, stearic acid]

SMILES: CCCCCCCC/C=C\CCCCCCCC(=O)O [18:1, oleic acid]
effect on Km and catalytic efficiency on co-addition with resveratrol (SIRT1 [1]; PGC-1α peptide, co-addition of 18:1 and resveratrol vs single compound): not additive
Km of SIRT1 towards the FOXO3a peptide (SIRT1 [1]; [10]): reduced
SIRT1 catalytic efficiency towards the FOXO3a peptide (SIRT1 [1]; [10]): increased
Km of SIRT1 towards the PGC-1α peptide (SIRT1 [1]; [9]): lowering
SIRT1 catalytic efficiency (Kcat/Km) towards the PGC-1α peptide (SIRT1 [1]; [9]): increase
enzyme velocity (SIRT1 [1]; [9]): without a significant change
deacetylase activity towards FOXO3a and PGC-1α peptides, competition assay (SIRT1 [1]; [11]): increased
deacetylase activity towards H3, competition assay (SIRT1 [1]; [11]): decreased
activation of SIRT1 towards mutant p53 peptide (p53-W) (SIRT1 [1]): activated
allosteric activation of SIRT1 towards wild-type p53 peptide (SIRT1 [1]): did not respond
Kd (SIRT1 [2]): 81 ± 9 nM
Ki (SIRT1 [3]): 5600 ± 120 nM
α-helical content of SIRT1 (SIRT1 [4]): 28.6%
Kd [5]: 89 ± 2 nM
binding curve, PLIN5 [5]: Saturable binding curves
Kd (PLIN5-pM (S155E)): 36 ± 8 nM
increase in binding affinity of PLIN5-pM (PLIN5-pM (S155E)): 2.4 fold
Ki (PLIN5): 4000 ± 130 nM
shape of the CD spectrum of PLIN5-pM (PLIN5-pM): robustly altered
CD spectrum changes of PLIN5-pD (PLIN5-pD): more subtle changes
PGC-1α activity response to cAMP and protein overexpression [6]: further enhanced
basal PGC-1α activity, acute exposure (PGC-1α activity, MEFs; 6 hrs, 500 μM 18:1): increased
requirement of PKA-stimulated lipolysis for activation of PGC-1α (PGC-1α activity, MEFs; PKA or ATGL inhibitors): required
regulation of PGC-1α activity in MEFs lacking Sirt1 (PGC-1α activity, MEFs; Sirt1 knockout MEFs): SIRT1 was required
activation of PGC-1α in Sirt1 knockout cells rescued with GFP tagged human Sirt1 (PGC-1α activity, MEFs): restored
PGC-1α activity upon stimulation of β-adrenergic signaling (PGC-1α activity, MEFs; acute and overnight loading vs non-loaded cells, isoproterenol/IBMX): enhanced
PGC-1α activity with cAMP, individual fatty acid loading (PGC-1α activity, MEFs): synergized with cAMP
regulation of PGC-1α activity in L-Cells lacking Plin5 [7]: PLIN5 was required
cellular cAMP levels, acute exposure [8]: increased

binding curve, PLIN5 [5]: Saturable binding curves
SMILES: CCCCC/C=C\C/C=C\C/C=C\C/C=C\CCCC(=O)O [20:4, arachidonic acid]

SMILES: CN(C)C(=O)Nc1cccc(-c2ccc(N(C)C)cc2)c1 [ATGLstatin, reference compound]
effects of β-adrenergic stimulation on PGC-1α activity in 18:1 loaded cells (PGC-1α activity, MEFs; 30 μM ATGL inhibitor): blocked

activation of SIRT1 towards mutant p53 peptide (p53-W) (SIRT1 [1]): activated
allosteric activation of SIRT1 towards wild-type p53 peptide (SIRT1 [1]): did not respond
SMILES: O=C(Nc1ccccc1-c1cn2c(CN3CCNCC3)csc2n1)c1cnc2ccccc2n1 [SRT1720, reference compound]

activation of SIRT1 towards mutant p53 peptide (p53-W) (SIRT1 [1]): activated
allosteric activation of SIRT1 towards wild-type p53 peptide (SIRT1 [1]): did not respond
SMILES: Oc1ccc(/C=C/c2cc(O)cc(O)c2)cc1 [resveratrol, reference compound]
activation of PGC-1α in Sirt1 knockout cells rescued with GFP tagged human Sirt1 (PGC-1α activity, MEFs): restored
regulation of PGC-1α in Sirt1 knockout cells rescued with Sirt1-E230K mutant (PGC-1α activity, MEFs; Sirt1 knockout MEFs + human Sirt1 E230K): did not restore
